Here are results for 2 molecules from ChEMBL document CHEMBL1127860, “Design, synthesis, X-ray analysis, and dopamine receptor-modulating activity of mimics of the "C5" hydrogen-bonded conformation in the peptidomimetic 2-oxo-3(R)-[(2(S)-pyrrolidinylcarbonyl)amino]-1- pyrrolidineacetamide” (J Med Chem, 1994).

Test [1] can be described thus: Ratio of Rh and RL Inhibitor constants in absence of (Gpp(NH)p).
For test [2], the target named is D(2) dopamine receptor (Bos taurus) (UniProt P20288). Description: Binding towards dopamine D2 receptor using [3H]spiroperidol in the absence of (Gpp(NH)p).
Test [3] shares this target. Put plainly: Percentage of sites in low affinity form for the agonist in the presence of (Gpp(NH)p). In kind it is functional.
Test [4] has the same target. Description: Tested for the ability to enhance the binding of the dopamine D2 receptor agonist N-propylnorapomorphine (NPA) in the presence of (Gpp(NH)p). The method, boiled down:
(§1)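 High-affinity [³H]NPA (0.05 nM) binding to bovine striatal membranes, 1 h at 22 °C, then GF/B filtration. Compound at 1, 10 or 100 nM, either with 100 μM Gpp(NH)p added directly or after a 2 h, 4 °C preincubation with Gpp(NH)p and washing. Expressed as % of maximal specific binding in Gpp(NH)p-free membranes. Mean ± SEM of five experiments.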

The target is the same in test [5]. Description: Percentage of sites in high affinity form for the agonist in the absence of (Gpp(NH)p. In kind it is functional.
Test [6] shares this target. Description: Tested for the ability to enhance the binding of the dopamine D2 receptor agonist N-propylnorapomorphine (NPA) in the absence of (Gpp(NH)p). The essentials:
as §1

Test [7] in a line: Ratio of Rh and RL Inhibitor constants in presence of (Gpp(NH)p).
For test [8], the target named is D(2) dopamine receptor (Bos taurus) (UniProt P20288). Description: Percentage of sites in high affinity form for the agonist in the presence of (Gpp(NH)p). In kind it is functional.
The target is the same in test [9]. Description: Percentage of sites in low affinity form for the agonist in the absence of (Gpp(NH)p). The format is functional.
Test [10] shares this target. Description: Binding towards dopamine D2 receptor using [3H]spiroperidol in presence of (Gpp(NH)p).
Test [11] has the same target.
Test [12] has the same target. The source holds these as a separate data set.

SMILES strings stand for the structures.

Chain of D(2) dopamine receptor (Bos taurus) (P20288 whole entry): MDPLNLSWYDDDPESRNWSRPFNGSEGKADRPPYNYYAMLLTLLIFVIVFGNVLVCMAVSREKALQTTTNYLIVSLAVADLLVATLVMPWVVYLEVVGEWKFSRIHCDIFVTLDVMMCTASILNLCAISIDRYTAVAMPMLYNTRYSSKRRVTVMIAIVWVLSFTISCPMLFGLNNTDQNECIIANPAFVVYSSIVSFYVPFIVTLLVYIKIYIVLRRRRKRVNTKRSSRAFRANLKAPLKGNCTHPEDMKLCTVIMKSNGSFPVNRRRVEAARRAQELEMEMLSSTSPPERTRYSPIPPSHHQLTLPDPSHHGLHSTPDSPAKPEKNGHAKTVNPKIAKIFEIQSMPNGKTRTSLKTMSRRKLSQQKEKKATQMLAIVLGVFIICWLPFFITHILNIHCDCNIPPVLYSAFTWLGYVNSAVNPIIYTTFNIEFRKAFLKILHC

For `CC1(C)N2CCC[C@H]2C(=O)N1[C@@H]1CCN(CC(N)=O)C1=O`, the values for the Ratio in test [1] and in [7] were 1.91 and 0.56, respectively. The KH in test [2] came to 0.03 nM; in [10] it was 0.07 nM. Also, the RL was found to be 64% in test [3] and 34% in test [9]. Moreover, the KL in test [4] was 77 nM; in test [6], 61 nM. Further, the RH in [5] came to 65%; in test [8] it was 36%.

Take `NC(=O)CN1CC[C@@H](N2CC(=O)N3CCC[C@H]3C2=O)C1=O`: the KL turned out to be 64 nM in [11] and 56 nM in test [12]. For the same molecule, the Ratio was 1.97 in test [1] and 0.71 in [7]. The KH in test [2] amounted to 0.02 nM; in [10], 0.05 nM. Further, the figures for the RL in [3] and in [9] were 59% and 33%, respectively. In addition, the RH in [5] was 65%; in test [8], 42%.
